Experimental data: ChEMBL document CHEMBL2346522, “Rational design of apoptosis signal-regulating kinase 1 inhibitors: discovering novel structural scaffold” (Eur J Med Chem, 2013)

What was measured:
[1] = target: T1, Mitogen-activated protein kinase kinase kinase 5 (Homo sapiens, UniProt Q99683); test: Inhibition of human ASK1 using MBP as substrate incubated for 10 mins prior to ATP addition measured after 20 mins by liquid scintillation counting analysis
T1 sequence (Q99683 whole entry): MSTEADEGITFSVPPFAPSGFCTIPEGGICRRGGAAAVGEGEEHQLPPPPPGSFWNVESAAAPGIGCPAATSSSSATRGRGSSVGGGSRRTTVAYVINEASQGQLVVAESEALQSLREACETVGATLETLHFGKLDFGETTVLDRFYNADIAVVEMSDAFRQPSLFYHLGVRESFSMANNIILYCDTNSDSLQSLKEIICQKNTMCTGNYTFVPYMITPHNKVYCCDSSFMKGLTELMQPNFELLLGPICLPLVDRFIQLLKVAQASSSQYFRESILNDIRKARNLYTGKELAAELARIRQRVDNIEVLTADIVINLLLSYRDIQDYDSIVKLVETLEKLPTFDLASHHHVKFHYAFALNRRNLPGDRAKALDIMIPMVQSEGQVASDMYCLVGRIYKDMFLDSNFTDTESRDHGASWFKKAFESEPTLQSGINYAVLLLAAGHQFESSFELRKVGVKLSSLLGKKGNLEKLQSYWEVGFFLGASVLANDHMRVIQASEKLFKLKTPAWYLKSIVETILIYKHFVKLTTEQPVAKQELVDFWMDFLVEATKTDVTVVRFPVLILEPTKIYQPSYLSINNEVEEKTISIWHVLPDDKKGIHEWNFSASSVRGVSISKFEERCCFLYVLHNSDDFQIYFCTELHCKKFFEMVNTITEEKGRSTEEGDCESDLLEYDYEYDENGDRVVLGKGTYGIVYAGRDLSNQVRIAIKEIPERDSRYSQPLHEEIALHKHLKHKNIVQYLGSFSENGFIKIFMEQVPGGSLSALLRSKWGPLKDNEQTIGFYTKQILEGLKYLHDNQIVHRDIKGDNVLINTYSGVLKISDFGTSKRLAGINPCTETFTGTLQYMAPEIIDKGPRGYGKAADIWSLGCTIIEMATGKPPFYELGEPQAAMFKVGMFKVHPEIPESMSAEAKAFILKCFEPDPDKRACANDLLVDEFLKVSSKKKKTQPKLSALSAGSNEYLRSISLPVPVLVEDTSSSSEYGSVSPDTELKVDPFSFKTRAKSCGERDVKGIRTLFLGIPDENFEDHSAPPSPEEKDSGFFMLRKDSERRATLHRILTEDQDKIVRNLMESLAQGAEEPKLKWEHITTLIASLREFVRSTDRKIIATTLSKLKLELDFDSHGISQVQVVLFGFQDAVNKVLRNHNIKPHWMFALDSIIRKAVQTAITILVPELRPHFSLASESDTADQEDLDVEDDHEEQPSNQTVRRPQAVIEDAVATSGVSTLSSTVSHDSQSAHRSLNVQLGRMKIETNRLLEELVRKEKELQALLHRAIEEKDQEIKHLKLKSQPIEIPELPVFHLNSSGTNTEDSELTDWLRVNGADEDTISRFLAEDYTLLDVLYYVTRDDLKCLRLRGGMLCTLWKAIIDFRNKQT
Summary of the method: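 Inhibitor added from a DMSO stock is incubated with enzyme on ice for 10 min. The reaction is started with ATP plus MgCl₂ in MOPS pH 7.2, and labeled and unlabeled ATP are combined.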

[2] = target: Angiopoietin-1 receptor (Homo sapiens) (UniProt Q02763); test: Inhibition of human Tie2 using TK substrate 2 as substrate assessed as residual activity at 10 uM incubated for 10 mins prior to ATP addition measured after 20 mins by liquid scintillation counting analysis
Angiopoietin-1 receptor (Homo sapiens), sequence (Q02763 whole entry): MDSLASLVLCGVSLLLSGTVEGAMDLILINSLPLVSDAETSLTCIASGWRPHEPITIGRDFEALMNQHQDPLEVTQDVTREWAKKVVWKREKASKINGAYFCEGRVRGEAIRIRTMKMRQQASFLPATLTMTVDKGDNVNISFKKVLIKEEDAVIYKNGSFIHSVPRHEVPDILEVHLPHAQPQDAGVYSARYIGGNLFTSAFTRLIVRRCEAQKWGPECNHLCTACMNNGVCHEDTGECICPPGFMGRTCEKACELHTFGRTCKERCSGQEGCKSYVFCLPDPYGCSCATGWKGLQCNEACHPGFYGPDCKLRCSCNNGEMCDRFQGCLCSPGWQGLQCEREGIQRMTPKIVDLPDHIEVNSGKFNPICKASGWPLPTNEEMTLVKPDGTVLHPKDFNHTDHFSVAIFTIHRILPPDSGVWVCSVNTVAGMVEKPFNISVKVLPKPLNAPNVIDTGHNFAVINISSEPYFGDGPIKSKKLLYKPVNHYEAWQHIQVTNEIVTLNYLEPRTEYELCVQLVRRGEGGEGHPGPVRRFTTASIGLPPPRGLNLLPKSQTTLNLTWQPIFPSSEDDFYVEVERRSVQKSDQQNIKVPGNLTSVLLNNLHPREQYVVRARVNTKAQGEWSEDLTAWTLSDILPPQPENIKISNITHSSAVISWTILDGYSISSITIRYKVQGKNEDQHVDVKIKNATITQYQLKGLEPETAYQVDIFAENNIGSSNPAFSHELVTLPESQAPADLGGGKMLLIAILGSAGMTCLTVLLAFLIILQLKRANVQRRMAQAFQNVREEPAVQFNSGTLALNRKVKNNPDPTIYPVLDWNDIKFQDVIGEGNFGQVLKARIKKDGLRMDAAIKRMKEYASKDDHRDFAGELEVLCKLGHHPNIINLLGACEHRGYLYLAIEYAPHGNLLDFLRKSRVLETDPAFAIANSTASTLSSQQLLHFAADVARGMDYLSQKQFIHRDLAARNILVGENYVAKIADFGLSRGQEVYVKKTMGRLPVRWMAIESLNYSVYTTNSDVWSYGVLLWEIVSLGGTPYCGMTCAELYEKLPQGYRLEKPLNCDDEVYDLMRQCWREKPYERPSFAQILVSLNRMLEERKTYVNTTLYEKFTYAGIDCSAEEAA

[3] = target: Casein kinase II (Homo sapiens) (UniProt P67870+P68400+P19784); test: Inhibition of human CK2 using RRRDDDSDDD as substrate assessed as residual activity at 10 uM incubated for 10 mins prior to ATP addition measured after 20 mins by liquid scintillation counting analysis; assay type: protein-complex assay
[4] = target: Fibroblast growth factor receptor 1 (Homo sapiens) (UniProt P11362); test: Inhibition of human FGFR1 using IGF-IRtide (12 to 527) as substrate assessed as residual activity at 10 uM incubated for 10 mins prior to ATP addition measured after 20 mins by liquid scintillation counting analysis
Fibroblast growth factor receptor 1 (Homo sapiens), sequence (P11362 22-822 limits assumed): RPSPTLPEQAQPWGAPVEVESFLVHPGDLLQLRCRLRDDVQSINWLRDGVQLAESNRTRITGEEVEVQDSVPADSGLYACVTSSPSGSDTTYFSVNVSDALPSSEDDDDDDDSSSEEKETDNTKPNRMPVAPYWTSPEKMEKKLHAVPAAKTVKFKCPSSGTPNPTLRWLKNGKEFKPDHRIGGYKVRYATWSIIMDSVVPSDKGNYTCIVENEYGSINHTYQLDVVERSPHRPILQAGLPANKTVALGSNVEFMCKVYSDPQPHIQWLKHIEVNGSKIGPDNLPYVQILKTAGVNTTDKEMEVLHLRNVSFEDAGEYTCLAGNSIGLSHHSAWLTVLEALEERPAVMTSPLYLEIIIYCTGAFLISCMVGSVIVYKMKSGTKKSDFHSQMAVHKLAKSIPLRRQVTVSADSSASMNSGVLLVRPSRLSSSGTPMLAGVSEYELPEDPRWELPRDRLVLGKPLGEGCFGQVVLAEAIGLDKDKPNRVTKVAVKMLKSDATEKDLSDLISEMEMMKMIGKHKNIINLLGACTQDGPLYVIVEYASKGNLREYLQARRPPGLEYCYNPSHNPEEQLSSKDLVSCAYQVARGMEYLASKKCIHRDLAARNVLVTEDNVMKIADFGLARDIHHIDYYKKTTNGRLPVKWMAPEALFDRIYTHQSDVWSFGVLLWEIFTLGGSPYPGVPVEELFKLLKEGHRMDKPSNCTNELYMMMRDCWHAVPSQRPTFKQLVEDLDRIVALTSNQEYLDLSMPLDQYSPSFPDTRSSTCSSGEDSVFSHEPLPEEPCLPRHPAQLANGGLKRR

[5] = target: T2, Aurora kinase A (Homo sapiens) (UniProt O14965); test: Inhibition of human Aurora A using Kemptide as substrate assessed as residual activity at 10 uM incubated for 10 mins prior to ATP addition measured after 20 mins by liquid scintillation counting analysis
T2 sequence (whole entry): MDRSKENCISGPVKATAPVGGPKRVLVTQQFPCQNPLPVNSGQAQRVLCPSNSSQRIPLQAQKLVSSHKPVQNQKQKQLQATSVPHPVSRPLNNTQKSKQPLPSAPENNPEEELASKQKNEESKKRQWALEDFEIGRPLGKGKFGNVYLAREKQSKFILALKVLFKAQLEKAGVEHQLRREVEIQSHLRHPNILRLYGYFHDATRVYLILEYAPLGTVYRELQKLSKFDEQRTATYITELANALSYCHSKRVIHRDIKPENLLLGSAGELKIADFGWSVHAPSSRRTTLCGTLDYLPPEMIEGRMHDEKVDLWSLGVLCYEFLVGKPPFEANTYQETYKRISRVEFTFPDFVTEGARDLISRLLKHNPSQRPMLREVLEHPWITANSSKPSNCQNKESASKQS

[6] = target: T3, Mitogen-activated protein kinase kinase kinase 5 (Homo sapiens) (UniProt Q99683); test: Inhibition of human ASK1 using MBP as substrate assessed as residual activity at 10 uM incubated for 10 mins prior to ATP addition measured after 20 mins by liquid scintillation counting analysis
T3 sequence (whole entry): T1 sequence (Q99683 whole entry)

[7] = target: Mitogen-activated protein kinase 10 (Homo sapiens) (UniProt P53779); test: Inhibition of human JNK3 using JNK3tide as substrate assessed as residual activity at 10 uM incubated for 10 mins prior to ATP addition measured after 20 mins by liquid scintillation counting analysis
Mitogen-activated protein kinase 10 (Homo sapiens), sequence (P53779 whole entry): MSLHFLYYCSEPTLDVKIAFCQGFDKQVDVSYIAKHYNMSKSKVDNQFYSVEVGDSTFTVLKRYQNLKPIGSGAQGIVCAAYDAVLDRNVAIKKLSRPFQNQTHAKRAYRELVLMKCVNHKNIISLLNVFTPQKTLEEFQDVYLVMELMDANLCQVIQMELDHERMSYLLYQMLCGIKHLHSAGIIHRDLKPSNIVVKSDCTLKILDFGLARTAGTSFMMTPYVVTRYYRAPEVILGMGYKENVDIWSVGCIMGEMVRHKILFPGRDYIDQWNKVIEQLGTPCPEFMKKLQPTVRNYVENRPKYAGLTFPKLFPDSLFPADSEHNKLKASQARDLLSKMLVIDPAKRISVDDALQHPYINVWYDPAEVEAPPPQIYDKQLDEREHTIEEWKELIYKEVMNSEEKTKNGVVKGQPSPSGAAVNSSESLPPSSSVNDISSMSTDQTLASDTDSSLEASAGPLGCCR

[8] = target: Hepatocyte growth factor receptor (Homo sapiens) (UniProt P08581); test: Inhibition of human HGFR using KKKSPGEYVNIEFG as substrate assessed as residual activity at 10 uM incubated for 10 mins prior to ATP addition measured after 20 mins by liquid scintillation counting analysis
Hepatocyte growth factor receptor (Homo sapiens), sequence (P08581 whole entry): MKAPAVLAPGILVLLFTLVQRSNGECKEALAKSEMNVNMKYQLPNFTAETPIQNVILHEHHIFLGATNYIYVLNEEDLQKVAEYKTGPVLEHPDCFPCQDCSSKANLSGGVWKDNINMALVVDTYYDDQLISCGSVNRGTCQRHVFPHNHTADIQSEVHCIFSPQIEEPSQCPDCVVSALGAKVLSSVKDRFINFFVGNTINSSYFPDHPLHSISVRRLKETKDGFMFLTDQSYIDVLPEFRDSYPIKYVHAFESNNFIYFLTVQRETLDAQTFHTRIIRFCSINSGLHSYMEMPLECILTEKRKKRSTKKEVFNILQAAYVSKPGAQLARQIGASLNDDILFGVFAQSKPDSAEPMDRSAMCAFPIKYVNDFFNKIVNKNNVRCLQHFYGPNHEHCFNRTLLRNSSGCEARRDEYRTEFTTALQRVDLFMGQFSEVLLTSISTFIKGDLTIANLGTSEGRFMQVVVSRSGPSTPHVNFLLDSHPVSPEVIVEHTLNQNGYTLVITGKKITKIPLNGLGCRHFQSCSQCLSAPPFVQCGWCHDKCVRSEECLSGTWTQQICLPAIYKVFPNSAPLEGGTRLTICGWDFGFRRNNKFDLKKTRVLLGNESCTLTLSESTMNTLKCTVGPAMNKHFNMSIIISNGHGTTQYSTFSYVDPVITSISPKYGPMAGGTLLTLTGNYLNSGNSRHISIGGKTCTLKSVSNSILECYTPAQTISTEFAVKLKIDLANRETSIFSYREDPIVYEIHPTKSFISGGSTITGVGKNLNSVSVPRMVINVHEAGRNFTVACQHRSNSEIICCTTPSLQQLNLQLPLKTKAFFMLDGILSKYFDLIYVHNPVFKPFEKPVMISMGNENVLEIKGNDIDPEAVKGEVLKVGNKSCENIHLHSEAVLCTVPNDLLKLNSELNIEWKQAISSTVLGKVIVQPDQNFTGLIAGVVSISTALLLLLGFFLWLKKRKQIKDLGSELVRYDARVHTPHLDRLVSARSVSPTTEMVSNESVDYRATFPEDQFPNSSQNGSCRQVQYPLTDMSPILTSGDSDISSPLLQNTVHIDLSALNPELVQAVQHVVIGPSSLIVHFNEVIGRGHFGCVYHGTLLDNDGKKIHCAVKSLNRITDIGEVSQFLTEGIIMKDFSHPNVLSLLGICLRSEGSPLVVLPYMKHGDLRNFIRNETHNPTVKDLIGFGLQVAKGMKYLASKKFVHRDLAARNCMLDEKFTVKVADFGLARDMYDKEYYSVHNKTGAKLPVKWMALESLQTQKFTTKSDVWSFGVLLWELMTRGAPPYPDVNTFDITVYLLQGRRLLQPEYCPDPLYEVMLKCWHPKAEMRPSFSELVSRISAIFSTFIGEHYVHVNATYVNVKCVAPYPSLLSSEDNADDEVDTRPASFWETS

[9] = target: T1, Mitogen-activated protein kinase kinase kinase 5; test: Competitive inhibition of human ASK1 using MBP as substrate incubated for 10 mins prior to ATP addition measured after 20 mins by Lineweaver-Burk plot analysis
Summary of the method: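 ASK1 activity with MBP substrate and γ-³²P-ATP. Enzyme and substrate sit in MOPS pH 7.2 buffer (EGTA, EDTA, DTT, BSA, β-glycerophosphate). Inhibitor from a DMSO stock is pre-mixed with them on ice for 10 min. The reaction starts with ATP/MgCl₂. Substrate concentration curves are run at several inhibitor levels, in triplicate, and analysed by Lineweaver–Burk linearized plots.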

IC50 [1]	Compound	further results
500 nM	CCC(C(=O)O)N1C(=O)/C(=C/c2ccc(-c3ccc(Br)cc3)o2)SC1=S (configuration not stated)	
300 nM	O=C(O)CCCN1C(=O)/C(=C/c2ccc(-c3ccccc3Cl)o2)SC1=S	Activity [2]: 22%; Activity [3]: 15%; Activity [4]: 16%; Activity [5]: 14%; Activity [6]: 3.5%; Activity [7]: 41%; Activity [8]: 25%
1800 nM	CCc1ccc(-c2ccc(/C=C3\SC(=S)N(C(CC(=O)O)C(=O)O)C3=O)o2)cc1 (configuration not stated)	
750 nM	O=C(O)CCN1C(=O)/C(=C/c2ccc(-c3ccccc3Cl)o2)SC1=S	
350 nM	O=C(O)CCCN1C(=O)/C(=C/c2ccc(-c3cc(Cl)ccc3Cl)o2)SC1=S	
3900 nM	CCCC(C(=O)O)N1C(=O)/C(=C/c2ccc(-c3ccc(Cl)c(Cl)c3)o2)SC1=S (configuration not stated)	
650 nM	O=C(O)CCN1C(=O)/C(=C/c2ccc(-c3ccc([N+](=O)[O-])cc3)o2)SC1=S	
750 nM	CCC(C(=O)O)N1C(=O)/C(=C/c2ccc(-c3cccc(Cl)c3)o2)SC1=S (configuration not stated)	
650 nM	CC(C(=O)O)N1C(=O)/C(=C/c2ccc(-c3ccc(Cl)c(Cl)c3)o2)SC1=S (configuration not stated)	Activity [2]: 29%; Activity [3]: 34%; Activity [4]: 88%; Activity [5]: 14%; Activity [6]: 3%; Activity [7]: 46%; Activity [8]: 65%; Ki [9]: 340 nM
2800 nM	O=C(O)CC(C(=O)O)N1C(=O)/C(=C/c2ccc(-c3ccc(Br)cc3)o2)SC1=S (configuration not stated)	
> 33000 nM	O=C1/C(=C/c2ccc(-c3ccc(Cl)c(Cl)c3)o2)SC(=S)N1c1ccc(F)cc1	
500 nM	O=C(O)CCCCCN1C(=O)/C(=C/c2ccc(-c3ccccc3Cl)o2)SC1=S	
750 nM	CSCCC(C(=O)O)N1C(=O)/C(=C/c2ccc(-c3ccc(Cl)c(Cl)c3)o2)SC1=S (configuration not stated)	
800 nM	CCOC(=O)c1ccc(-c2ccc(/C=C3\SC(=S)N(C(CC(=O)O)C(C)=O)C3=O)o2)cc1 (configuration not stated)	
1000 nM	O=C(O)CC(C(=O)O)N1C(=O)/C(=C/c2ccc(-c3c(Cl)cccc3Cl)o2)SC1=S (configuration not stated)	
500 nM	CCCC(C(=O)O)N1C(=O)/C(=C/c2ccc(-c3ccc(Br)cc3)o2)SC1=S (configuration not stated)	
1800 nM	CCCC(C(=O)O)N1C(=O)/C(=C/c2ccc(-c3ccc([N+](=O)[O-])cc3)o2)SC1=S (configuration not stated)	
3000 nM	O=C(O)CN1C(=O)/C(=C/c2ccc(-c3ccccc3F)o2)SC1=S	
350 nM	O=C(O)CCCN1C(=O)/C(=C/c2ccc(-c3cccc(Cl)c3)o2)SC1=S	
1000 nM	O=C(O)CCN1C(=O)/C(=C/c2ccc(-c3cccc(Cl)c3)o2)SC1=S	
500 nM	O=C(O)CCCN1C(=O)/C(=C/c2ccc(-c3c(Cl)cccc3Cl)o2)SC1=S	
1250 nM	O=C(O)CN1C(=O)/C(=C/c2ccc(-c3ccccc3Cl)o2)SC1=S	
500 nM	CCC(C(=O)O)N1C(=O)/C(=C/c2ccc(-c3cc(Cl)ccc3Cl)o2)SC1=S (configuration not stated)	
200 nM	O=C(O)CCCN1C(=O)/C(=C/c2ccc(-c3ccc(Br)cc3)o2)SC1=S	Activity [2]: 28%; Activity [3]: 28%; Activity [4]: 10%; Activity [5]: 100%; Activity [6]: 3%; Activity [7]: 92%; Activity [8]: 51%

The next lines start with the compound.

Compound	IC50 [1]	further results
O=C(O)CCCN1C(=O)/C(=C/c2ccc(-c3ccccc3F)o2)SC1=S	3000 nM	
COC(=O)c1ccc(/C=C2\SC(=S)N(c3ccc(O)c(C(=O)O)c3)C2=O)cc1	> 33000 nM	
O=C(O)CCCCCN1C(=O)/C(=C/c2ccc(-c3ccc(Br)cc3)o2)SC1=S	200 nM	Activity [2]: 46%; Activity [3]: 34%; Activity [4]: 5%; Activity [5]: 21%; Activity [6]: 3%; Activity [7]: 65%; Activity [8]: 7%
O=C(O)CCN1C(=O)/C(=C/c2ccc(-c3ccccc3F)o2)SC1=S	300 nM	Activity [2]: 44%; Activity [3]: 56%; Activity [4]: 22%; Activity [5]: 39%; Activity [6]: 2.5%; Activity [7]: 87%; Activity [8]: 32%
O=C1NC(=S)S/C1=C\c1cccc(Br)c1	> 33000 nM	
O=C1/C(=C/c2ccco2)SC(=S)N1c1cccnc1	> 33000 nM	
COC(=O)CCCN1C(=O)/C(=C/c2ccc(-c3ccc(Br)cc3)o2)SC1=S	> 33000 nM	
O=C(O)CCCCCN1C(=O)/C(=C/c2ccc(-c3cccc(C(F)(F)F)c3)o2)SC1=S	500 nM	
O=C(O)c1ccc(N2C(=O)/C(=C/c3cccnc3)SC2=S)cc1	> 33000 nM	
O=C(O)CN1C(=O)/C(=C/c2ccco2)SC1=S	> 33000 nM	
O=C(O)C(Cc1ccccc1)N1C(=O)/C(=C/c2ccncc2)SC1=S (configuration not stated)	> 33000 nM	
O=C1NC(=S)S/C1=C\c1cccnc1	> 33000 nM	
O=C(O)CN1C(=O)/C(=C/c2ccncc2)SC1=S	> 33000 nM	
O=C1/C(=C/c2ccc(-c3ccc(Br)cc3)o2)SC(=S)N1c1cccc(O)c1	2000 nM	
COC(=O)CCCN1C(=O)/C(=C/c2ccc(-c3ccccc3F)o2)SC1=S	> 33000 nM	
O=C1/C(=C/c2ccc(Cl)cc2Cl)SC(=S)N1Nc1ccccc1	> 33000 nM	
O=C1NC(=S)S/C1=C\c1ccc(-c2ccccc2[N+](=O)[O-])o1	> 33000 nM	
